Screening data (PubChem BioAssay)
DNA FID counter-1 – counter-screen for HCV NS3 helicase inhibitors: DNA intercalator displacement; DNA fluorescent intercalator displacement, fluorescence; inhibition, % at 7.9 µM; 290,000 tested, 0.17% active; AID 1845;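 further: 0% = vehicle and 100% = reference compound; higher means more ethidium bromide displaced from hairpin DNA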
EBNA-1 inh – blocks EBNA-1 binding to DNA. EBNA-1 DNA binding, fluorescence polarization. inhibition, % at 14.8 µM. 300,000 tested, 0.34% active; in the data active means inhibition above about 28%
GPR7 antagonist – antagonists of human GPR7 (neuropeptides B/W receptor 1); P48145; GPR7-expressing cells, fluorescence antagonist assay; inhibition, % at 4.4 µM; 290,000 tested, 1.1% active; AID 1861; in the data active means inhibition above about 16%, passing the limit was not always enough;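 further: cells stimulated with the agonist NPW; 0% = agonist with vehicle and 100% = vehicle without agonist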
Target sequence (P48145 whole entry, looked up): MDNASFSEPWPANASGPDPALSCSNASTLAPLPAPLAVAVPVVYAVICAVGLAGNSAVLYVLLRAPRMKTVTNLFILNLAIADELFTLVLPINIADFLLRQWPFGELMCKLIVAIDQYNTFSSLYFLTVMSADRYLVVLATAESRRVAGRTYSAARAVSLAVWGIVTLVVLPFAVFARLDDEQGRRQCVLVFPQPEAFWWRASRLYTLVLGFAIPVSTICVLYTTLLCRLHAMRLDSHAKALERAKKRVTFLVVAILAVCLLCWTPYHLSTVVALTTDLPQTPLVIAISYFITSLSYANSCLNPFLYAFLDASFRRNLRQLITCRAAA
ZTA counter – counter-screen for EBNA-1 inhibitors: inhibitors of Epstein-Barr virus ZTA. ZTA-DNA binding, fluorescence polarization. 320,000 tested, 0.15% active. P03206. inhibition, % at 11 µM; in the data active means inhibition above about 33%
Target sequence (P03206 whole entry, looked up): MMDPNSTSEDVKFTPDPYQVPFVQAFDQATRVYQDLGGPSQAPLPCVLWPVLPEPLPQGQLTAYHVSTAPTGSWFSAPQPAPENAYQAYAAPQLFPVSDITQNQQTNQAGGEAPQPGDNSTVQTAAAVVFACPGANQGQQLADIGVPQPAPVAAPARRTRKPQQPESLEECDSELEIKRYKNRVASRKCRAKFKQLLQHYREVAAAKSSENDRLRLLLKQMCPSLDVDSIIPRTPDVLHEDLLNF
NS3 helicase inh – HCV NS3 helicase inhibition. AID 1800. inhibition, % at 10.9 µM. 290,000 tested, 0.56% active. NS3 helicase DNA unwinding, Cy5 molecular beacon fluorescence;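 active means inhibition above the mean of all tested compounds plus 3 SD, set per campaign, cut at about 35% in these data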;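 further: 0% = DMSO wells and 100% = thioflavine S control wells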
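Compound dosing – single dose, 10.9 µM nominal final, DMSO 0.8% final · System – NS3 helicase fragment of HCV · Buffer or medium – MOPS pH 6.5, MgCl2, DTT, Tween20, BSA · Signal – Cy5 beacon fluorescence read at start and 1 h · Also added – annealed dual-labelled DNA beacon duplex, ATP-started · Schedule – 1 h at 25 °C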
NS3 helicase cf – confirmation of Hepatitis C virus NS3 helicase inhibitors; NS3 helicase DNA unwinding, Cy5 molecular beacon fluorescence; 1,600 tested, 31% active; inhibition, % at 10.9 µM; AID 1943; shares compounds with NS3 helicase inh;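 active means inhibition above the mean of all tested compounds plus 3 SD, cutoff set per campaign, cut at about 36% in these data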
DNA FID counter-2 – intercalator displacement, NS3 helicase counter-screen. shares compounds with NS3 helicase inh. DNA fluorescent intercalator displacement, fluorescence. inhibition, % at 7.9 µM. 1,600 tested, 4% active. AID 1945;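 further: 0% = vehicle and 100% = reference compound; higher means more displacement of ethidium bromide from the DNA hairpin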
* = called active by the depositor; · = no result shown. Hits are enriched below; roughly 2% of the tested compounds scored in any of these assays. Unless noted, no stated cut-off is given here; in the data, active means inhibition above about 37%; inactive means the rest.

SMILES	DNA FID counter-1	EBNA-1 inh	GPR7 antagonist	ZTA counter	NS3 helicase inh	NS3 helicase cf	DNA FID counter-2
COc1ccc(OCC(=O)Nc2ccc3c(c2)nc(CCn2ccccc2=O)n3C)cc1	-55.1	-7.2	-9.1	-9.4	44.8*	-15.7	-34.0
CCCCC1(C)OC(=O)C(=Cc2ccc(-c3ccc(Cl)c(C(=O)O)c3)o2)C(=O)O1 (stereo unspecified)	-8.3	4.7	15.0	6.7	67.2*	76.7*	-8.9
CCOc1ccc(C(=O)Nc2nnc(S(=O)(=O)N(C)Cc3ccco3)s2)cc1	-12.5	-11.7	12.0	-3.9	56.5*	2.0	-5.3
Oc1ccc(Br)cc1C=Nc1ccc2c3c(cccc13)CC2	-12.6	14.1	4.9	6.5	48.5*	-5.2	12.4
CC(C)Cn1cnc2c(c(-c3ccccc3)c(-c3ccccc3)n2Cc2ccco2)c1=N	20.5	-1.1	20.5	-14.4	-39.9	·	·
CCCOC(=O)/C(=C\c1ccc([N+](=O)[O-])o1)NC(=O)c1ccccc1	-20.2	-7.9	-4.9	16.2	38.2*	-16.2	-4.2
CCOC(=O)C1CCN(C(=O)COC(=O)CN(C)S(=O)(=O)c2ccc(NC(C)=O)cc2)CC1	-19.2	9.6	-15.3	5.9	-1.9	·	·
COC(=O)c1ccccc1NC(=O)CSc1nc(O)cc(=O)n1C1CCCC1	-3.8	1.4	-1.8	3.4	7.9	·	·
COc1ccc(Cl)cc1NC(=O)Nc1ccccc1SC	-0.7	-4.2	12.1	5.2	2.5	·	·
Cc1c(C(=O)O)cccc1-c1ccc(/C=C2\SC(=O)NC2=O)o1	-6.3	-9.5	5.3	4.1	45.4*	-19.9	4.7
O=C(CCN1N=C(c2ccccc2)CCC1=O)NCCCN1CCOCC1	-0.1	5.0	-9.1	-2.6	1.2	·	·
Cc1ccc2sc(N(CCCN(C)C)C(=O)c3ccc(S(=O)(=O)N(C)Cc4ccccc4)cc3)nc2c1C	·	-13.4	·	-0.7	·	·	·
C=COC(=O)CSc1nc(-c2cccs2)ccc1C#N	-18.8	8.8	7.4	-13.2	47.5*	-13.5	5.8
CCc1ccc(NC(=O)Nc2cccs2)cc1	-8.3	-17.4	0.5	6.2	43.9*	-15.5	12.2
CC(C)n1cc(CN2CCCC(CNS(=O)(=O)c3cccc4cccnc34)C2)cn1 (stereo unspecified)	8.8	-4.3	13.1	7.9	11.5	·	·
CCOC(=O)C(=CNc1ccc(-c2ccco2)c(Cl)c1)C(=O)OCC	-25.2	4.5	-0.3	4.5	42.0*	13.6	-27.5
C=C(C)COc1ccc2c(C)c(CCC(=O)N3C[C@H]4C[C@@H](C3)c3cccc(=O)n3C4)c(=O)oc2c1	-48.7	1.4	0.0	-0.4	-19.8	·	·
COc1ccc(N(CC(=O)Nc2cccc(C)c2)S(=O)(=O)c2ccc(C)cc2)cc1OC	-19.3	20.8	-8.7	10.0	92.4*	-6.2	-3.0
Cc1ccccc1COc1ccc(-c2nnn(CC(=O)O)n2)cc1	-34.8	·	-9.3	·	39.7*	26.6	-14.9
O=C(C=C1SCCS1)/C=C/c1ccco1	-22.8	7.9	-5.2	2.4	38.2*	34.4	2.8
C=C(NC(=O)C(=C)NC(=O)c1csc(C2=NC3c4csc(n4)C4NC(=O)c5csc(n5)C([C@@](C)(O)C(C)O)NC(=O)C5CSC(=N5)/C(=C\C)NC(=O)C(C(C)O)NC(=O)c5csc(n5)[C@]3(CC2)NC(=O)C(C)NC(=O)C(=C)NC(=O)C(C)NC(=O)C(C(C)CC)NC2C=Cc3c(C(C)O)cc(nc3C2O)C(=O)OC4C)n1)C(N)=O (stereo partly specified)	·	-3.7	·	0.2	·	·	·
CCn1c(=O)c(CCC(=O)NCC2CCCO2)c(C)c2c(C)nn(-c3ccc(C)cc3)c21 (stereo unspecified)	-15.5	-6.7	-9.0	-27.0	37.1*	-15.9	-43.7
O=C(COC(=O)c1ccccc1SCC(=O)N1CCCC1)Nc1ccccc1	-42.8	-11.4	4.7	-4.2	38.0*	-10.8	-17.2
CCC(C)NC(=O)c1cc2cc3ccc(OC)cc3nc2o1 (stereo unspecified)	-21.9	-16.3	13.3	-2.6	38.1*	-9.8	-29.4
C=CCn1c(SCc2nc3sc(C(=O)O)c(C)c3c(=O)[nH]2)nnc1-c1ccccc1	-34.3	-1.8	-15.1	-11.9	40.8*	-7.8	5.5
SMILES	DNA FID counter-1	EBNA-1 inh	GPR7 antagonist	ZTA counter	NS3 helicase inh	NS3 helicase cf	DNA FID counter-2
CCc1c(C)c2cc(Cl)c(O)c(CN(CC)CC)c2oc1=O	-20.9	2.9	-10.4	-8.7	49.2*	-11.8	1.0
NC(=O)CN1CCOCCOCCOCCOCCOCC1	0.4	-8.6	-12.8	-3.0	5.8	·	·
O=C(COc1ccc(S(=O)(=O)N2CCOCC2)cc1)N1CCN(c2ccccc2)CC1	-47.9	3.6	10.4	-10.1	22.7	·	·
Cc1ccc(S(=O)(=O)N2CCN(C(=O)C3CCCC3)CC2)cc1C	-28.6	-7.2	1.5	-6.2	11.8	·	·
COc1cccc(-n2ccnc2SCC(=O)Nc2ccccc2)c1	-11.5	-0.3	18.1	-12.8	5.1	·	·
COc1ccc2nc(NC(=O)C3CC(=O)N(c4ccccc4)C3)sc2c1 (stereo unspecified)	-21.5	-8.2	-1.8	-15.9	-12.1	·	·
COc1ccc2nc(NC(=O)c3ccc([N+](=O)[O-])o3)sc2c1	5.9	-9.3	-12.9	-15.0	64.0*	7.1	9.8
CN(C)C1=NC[C@H](Cc2ccccc2)N1CC1CCCC1	·	-2.4	·	-5.5	·	·	·
Clc1cccc(Cl)c1C1Nc2cccc3cccc(c23)N1	-13.2	4.1	-18.9	-19.5	74.8*	-33.1	20.5
CN(Cc1cccs1)C(=O)/C=C/c1ccccc1[N+](=O)[O-]	-1.6	0.6	4.4	-1.5	60.9*	-9.5	9.4
O=C(CCN1C(=O)c2ccccc2C1=O)Nc1ccccc1C(F)(F)F	-4.8	2.2	-4.5	10.9	6.8	·	·
Cc1cc2c(c(=O)o1)C(CCC1CCCCC1)C(C#N)=C(N)O2 (stereo unspecified)	-15.7	-0.2	-8.4	-4.0	38.8*	-21.4	-5.5
CC1(C)Cc2nc3sc(C(=O)O)c(N)c3cc2CS1	-16.9	0.3	-4.3	9.1	47.5*	-10.7	-11.4
Cn1nnnc1SCc1nc2scc(-c3ccccc3)c2c(=O)[nH]1	-16.1	-13.7	-18.3	-19.1	-12.6	·	·
COc1ccc(Sc2ccc(/C=C3\C(=O)NN(c4ccccc4)C3=O)o2)cc1	-14.4	-8.3	-5.2	6.6	47.4*	60.0*	17.4
N#CC1=C(N)Oc2c(O)cc3ccccc3c2C1c1ccsc1 (stereo unspecified)	-17.2	1.1	-4.4	8.4	38.0*	-9.6	18.6
Fc1cccc(Cl)c1C1Nc2cccc3cccc(c23)N1	-14.3	-10.1	-17.1	-13.9	45.4*	-19.8	31.2
COc1cc(Br)c(-c2sc(Nc3ccccc3)n[n+]2-c2ccc(F)cc2)cc1OC	-16.6	-4.2	-9.4	5.1	45.3*	12.7	-5.0
O=[N+]([O-])c1c(Nc2ccccc2O)cc(Cl)c2nonc12	4.4	·	22.2	·	37.6*	-22.9	17.2
O=C(COC(=O)/C=C/c1ccco1)Nc1cccc([N+](=O)[O-])c1	-8.8	18.4	-3.0	1.2	38.1*	-18.3	-4.8
Cc1ccc(NC(=O)CN2C(=O)N/C(=C/c3ccco3)C2=O)cc1	-10.4	0.7	-1.7	17.4	39.0*	8.9	6.8
